Data from ChEMBL document CHEMBL1649392, “Synthesis of substituted 3-amino-N-phenyl-1H-indazole-1-carboxamides endowed with antiproliferative activity” (Eur J Med Chem, 2011).

How the values were obtained:
Assay type in all cases: functional
UACC-62 = test: Antiproliferative activity against human UACC62 cells after 48 hrs by sulforhodamine B assay; details: UACC-62, 48 h; for CC50: read-out: LC50 (the source's name)
Outline: (§1)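 NCI 60-cell-line panel screen: single dose 10 µM first, then 5-dose testing (0.01, 0.1, … molar series). For each line, GI50 is the molar concentration giving 50% inhibition of net cell growth, TGI gives total inhibition of net growth, and LC50 gives 50% net cell death. Method follows the NCI DTP protocol.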

NCI-H226 = test: Antiproliferative activity against human NCI-H226 cells after 48 hrs by sulforhodamine B assay; details: NCI-H226, 48 h; for CC50: read-out: LC50 (the source's name)
Outline: (§2)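 NCI 60-cell-line panel covering nine cancer types (leukemia, non-small cell lung, colon, CNS, melanoma, ovarian, renal, prostate, breast). Compounds were first tested at a single dose, then in a five-dose screen (series starting 0.01, 0.1 …) if they met NCI threshold criteria. Reported per line: GI50 (molar concentration inhibiting 50% net growth), TGI (total growth inhibition) and LC50 (50% net cell death).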

Malme-3M = test: Antiproliferative activity against human MALME-3M cells after 48 hrs by sulforhodamine B assay; outline: as §2
T47D = test: Antiproliferative activity against human T47D cells after 48 hrs by sulforhodamine B assay; outline: as §1
[1] = Antiproliferative activity against human Hs 578T cells after 48 hrs by sulforhodamine B assay; details: for CC50: read-out: LC50 (the source's name); outline: as §2
SK-MEL-2 = test: Antiproliferative activity against human SK-MEL-2 cells after 48 hrs by sulforhodamine B assay; details: SK-MEL-2, 48 h; for CC50: read-out: LC50 (the source's name); outline: as §2
M14 = test: Antiproliferative activity against human M14 cells after 48 hrs by sulforhodamine B assay; details: M14, 48 h; for CC50: read-out: LC50 (the source's name); outline: as §2
COLO 205 = test: Antiproliferative activity against human COLO205 cells after 48 hrs by sulforhodamine B assay; details: COLO 205, 48 h; outline: as §2
K562 = test: Antiproliferative activity against human K562 cells after 48 hrs by sulforhodamine B assay; details: K562, 48 h; outline: as §2
SW-620 = test: Antiproliferative activity against human SW620 cells after 48 hrs by sulforhodamine B assay; details: SW-620, 48 h; for CC50: read-out: LC50 (the source's name); outline: as §1
NCI-H322M = test: Antiproliferative activity against human NCI-H322M cells after 48 hrs by sulforhodamine B assay; details: for CC50: read-out: LC50 (the source's name); outline: as §2
KM12 = test: Antiproliferative activity against human KM12 cells after 48 hrs by sulforhodamine B assay; details: KM12, 48 h; for CC50: read-out: LC50 (the source's name); outline: as §2
SK-OV-3 = test: Antiproliferative activity against human SKOV3 cells after 48 hrs by sulforhodamine B assay; details: SK-OV-3, 48 h; for CC50: read-out: LC50 (the source's name); outline: as §2
HCC 2998 = test: Antiproliferative activity against human HCC2998 cells after 48 hrs by sulforhodamine B assay; details: HCC 2998, 48 h; for CC50: read-out: LC50 (the source's name); outline: as §2
CAKI-1 = test: Antiproliferative activity against human Caki1 cells after 48 hrs by sulforhodamine B assay; details: CAKI-1, 48 h; for CC50: read-out: LC50 (the source's name); outline: as §2
IGROV-1 = test: Antiproliferative activity against human IGROV1 cells after 48 hrs by sulforhodamine B assay; details: IGROV-1, 48 h; for CC50: read-out: LC50 (the source's name); outline: as §2
SF-268 = test: Antiproliferative activity against human SF268 cells after 48 hrs by sulforhodamine B assay; details: SF-268, 48 h; for CC50: read-out: LC50 (the source's name); outline: as §2
U-251 = test: Antiproliferative activity against human U251 cells after 48 hrs by sulforhodamine B assay; details: U-251, 48 h; outline: as §1
SF-295 = test: Antiproliferative activity against human SF295 cells after 48 hrs by sulforhodamine B assay; details: SF-295, 48 h; outline: as §2
DU-145 = test: Antiproliferative activity against human DU145 cells after 48 hrs by sulforhodamine B assay; details: DU-145, 48 h; for CC50: read-out: LC50 (the source's name); outline: as §2
EKVX = test: Antiproliferative activity against human EKVX cells after 48 hrs by sulforhodamine B assay; details: for CC50: read-out: LC50 (the source's name); outline: as §2
A549 = test: Antiproliferative activity against human A549 cells after 48 hrs by sulforhodamine B assay; details: A549, 48 h; for CC50: read-out: LC50 (the source's name); outline: as §2
HCT-116 = test: Antiproliferative activity against human HCT116 cells after 48 hrs by sulforhodamine B assay; details: HCT-116, 48 h; outline: as §2
SK-MEL-28 = test: Antiproliferative activity against human SK-MEL-28 cells after 48 hrs by sulforhodamine B assay; details: SK-MEL-28, 48 h; for CC50: read-out: LC50 (the source's name); outline: as §2
ACHN = test: Antiproliferative activity against human ACHN cells after 48 hrs by sulforhodamine B assay; details: for CC50: read-out: LC50 (the source's name); outline: as §2
SNB-19 = test: Antiproliferative activity against human SNB19 cells after 48 hrs by sulforhodamine B assay; details: SNB-19, 48 h; for CC50: read-out: LC50 (the source's name); outline: as §2
[2] = Antiproliferative activity against human […] cells after 48 hrs by sulforhodamine B assay; details: for CC50: read-out: LC50 (the source's name); outline: as §2
OVCAR-8 = test: Antiproliferative activity against human OVCAR8 cells after 48 hrs by sulforhodamine B assay; details: OVCAR-8, 48 h; for CC50: read-out: LC50 (the source's name); outline: as §2
OVCAR-3 = test: Antiproliferative activity against human OVCAR3 cells after 48 hrs by sulforhodamine B assay; details: OVCAR-3, 48 h; for CC50: read-out: LC50 (the source's name); outline: as §2
BT-549 = test: Antiproliferative activity against human BT549 cells after 48 hrs by sulforhodamine B assay; details: BT-549, 48 h; for CC50: read-out: LC50 (the source's name); outline: as §2
HOP-62 = test: Antiproliferative activity against human HOP62 cells after 48 hrs by sulforhodamine B assay; details: HOP-62, 48 h; outline: as §2

Nc1nn(C(=O)Nc2ccc(Cc3ccccc3)cc2)c2ccc(Cl)cc12
GI50 (UACC-62): 0.0412 µM
TGI (UACC-62): > 100 µM
CC50 (UACC-62): > 100 µM
GI50 (NCI-H226): 15.4 µM
TGI (NCI-H226): 66.7 µM
CC50 (NCI-H226): > 100 µM
GI50 (Malme-3M): 6.69 µM
LC50 (concentration causing 50% net cell death) (Malme-3M): > 100 µM
TGI (Malme-3M): 54.8 µM
GI50 (T47D): 0.0741 µM
LC50 (concentration giving 50% net cell death) (T47D): > 100 µM
TGI (T47D): 27.6 µM
GI50 [1]: 13.3 µM
TGI [1]: 41.7 µM
CC50 [1]: > 100 µM
GI50 (SK-MEL-2): 33.6 µM
TGI (SK-MEL-2): > 100 µM
CC50 (SK-MEL-2): > 100 µM
GI50 (M14): 0.0888 µM
TGI (M14): 14 µM
CC50 (M14): > 100 µM
GI50 (COLO 205): 0.588 µM
LC50 (concentration causing 50% net cell death) (COLO 205): > 100 µM
TGI (COLO 205): 23.8 µM
GI50 (K562): 0.0357 µM
LC50 (concentration causing 50% net cell death) (K562): > 100 µM
TGI (K562): 14.7 µM
GI50 (SW-620): 0.0565 µM
TGI (SW-620): 76.5 µM
CC50 (SW-620): > 100 µM
GI50 (NCI-H322M): 18.2 µM
TGI (NCI-H322M): > 100 µM
CC50 (NCI-H322M): > 100 µM
GI50 (KM12): 0.0726 µM
TGI (KM12): > 100 µM
CC50 (KM12): > 100 µM
GI50 (SK-OV-3): 15.8 µM
TGI (SK-OV-3): 50.5 µM
CC50 (SK-OV-3): > 100 µM
GI50 (HCC 2998): 0.238 µM
TGI (HCC 2998): 1.53 µM
CC50 (HCC 2998): > 100 µM
GI50 (CAKI-1): 0.217 µM
TGI (CAKI-1): > 100 µM
CC50 (CAKI-1): > 100 µM
GI50 (IGROV-1): 13.7 µM
TGI (IGROV-1): > 100 µM
CC50 (IGROV-1): > 100 µM
GI50 (SF-268): 13 µM
TGI (SF-268): 47.7 µM
CC50 (SF-268): > 100 µM
GI50 (U-251): 12.5 µM
LC50 (concentration giving 50% net cell death) (U-251): 58.4 µM
TGI (U-251): 27 µM
GI50 (SF-295): 0.0515 µM
LC50 (SF-295): > 100 µM
TGI (SF-295): 24.2 µM
GI50 (DU-145): 10.4 µM
TGI (DU-145): 28.9 µM
CC50 (DU-145): 80 µM
GI50 (EKVX): 3.19 µM
TGI (EKVX): 97.6 µM
CC50 (EKVX): > 100 µM
GI50 (A549): 2.52 µM
TGI (A549): > 100 µM
CC50 (A549): > 100 µM
GI50 (HCT-116): 0.467 µM
LC50 (concentration causing 50% net cell death) (HCT-116): 77.2 µM
TGI (HCT-116): 25.1 µM
GI50 (SK-MEL-28): 18.5 µM
TGI (SK-MEL-28): > 100 µM
CC50 (SK-MEL-28): > 100 µM
GI50 (ACHN): 0.0468 µM
TGI (ACHN): 17.4 µM
CC50 (ACHN): > 100 µM
GI50 (SNB-19): 14.6 µM
TGI (SNB-19): 43.3 µM
CC50 (SNB-19): > 100 µM
GI50 [2]: 2.58 µM
TGI [2]: 46.5 µM
CC50 [2]: > 100 µM
GI50 (OVCAR-8): 14.9 µM
TGI (OVCAR-8): > 100 µM
CC50 (OVCAR-8): > 100 µM
GI50 (OVCAR-3): 6.66 µM
TGI (OVCAR-3): 20.8 µM
CC50 (OVCAR-3): 48.2 µM
GI50 (BT-549): 5.88 µM
TGI (BT-549): 44 µM
CC50 (BT-549): > 100 µM
GI50 (HOP-62): 1.21 µM
LC50 (concentration causing 50% net cell death) (HOP-62): 59.7 µM
TGI (HOP-62): 16.4 µM

Nc1nn(C(=O)Nc2ccc(Cc3ccccc3)cc2)c2ccccc12
TGI (UACC-62): > 100 µM
CC50 (UACC-62): > 100 µM
TGI (NCI-H226): 58.2 µM
CC50 (NCI-H226): > 100 µM
LC50 (concentration causing 50% net cell death) (Malme-3M): > 100 µM
TGI (Malme-3M): 64.1 µM
LC50 (concentration giving 50% net cell death) (T47D): > 100 µM
TGI (T47D): > 100 µM
TGI [1]: 71.8 µM
CC50 [1]: > 100 µM
TGI (SK-MEL-2): > 100 µM
CC50 (SK-MEL-2): > 100 µM
TGI (M14): > 100 µM
CC50 (M14): > 100 µM
LC50 (concentration causing 50% net cell death) (COLO 205): > 100 µM
TGI (COLO 205): 37.7 µM
GI50 (K562): 1.2 µM
LC50 (concentration causing 50% net cell death) (K562): > 100 µM
TGI (SW-620): 41.5 µM
CC50 (SW-620): > 100 µM
TGI (NCI-H322M): > 100 µM
CC50 (NCI-H322M): > 100 µM
TGI (KM12): > 100 µM
CC50 (KM12): > 100 µM
TGI (SK-OV-3): > 100 µM
CC50 (SK-OV-3): > 100 µM
TGI (HCC 2998): 35.9 µM
CC50 (HCC 2998): > 100 µM
TGI (CAKI-1): 58 µM
CC50 (CAKI-1): > 100 µM
TGI (IGROV-1): 48.8 µM
CC50 (IGROV-1): > 100 µM
TGI (SF-268): 32.3 µM
CC50 (SF-268): > 100 µM
LC50 (concentration giving 50% net cell death) (U-251): 65.9 µM
TGI (U-251): 30.2 µM
GI50 (SF-295): 0.53 µM
LC50 (SF-295): > 100 µM
TGI (SF-295): > 100 µM
CC50 (DU-145): > 100 µM
TGI (EKVX): 92 µM
CC50 (EKVX): > 100 µM
TGI (A549): 48.6 µM
CC50 (A549): > 100 µM
LC50 (concentration causing 50% net cell death) (HCT-116): > 100 µM
TGI (HCT-116): > 100 µM
TGI (SK-MEL-28): > 100 µM
CC50 (SK-MEL-28): > 100 µM
CC50 (ACHN): > 100 µM
TGI (SNB-19): > 100 µM
CC50 (SNB-19): > 100 µM
GI50 [2]: 1.86 µM
TGI [2]: 25.8 µM
CC50 [2]: 84 µM
TGI (OVCAR-8): 63.9 µM
CC50 (OVCAR-8): > 100 µM
TGI (OVCAR-3): 63.1 µM
CC50 (OVCAR-3): > 100 µM
TGI (BT-549): 39.6 µM
CC50 (BT-549): > 100 µM
LC50 (concentration causing 50% net cell death) (HOP-62): > 100 µM
TGI (HOP-62): 46.5 µM
